Assay results collected from several papers.
Each line is one published result; the experiments were not run side by side.
Read-out: cell growth or viability

SMILES | cell line | technique | time | quantity | value
C1COCCN1.COc1ccc(/C=C\c2cc(I)c(OC)c(I)c2)cc1OP(=O)(O)O | SF-268 | SRB | 48 h | GI50 | 0.054 µg/mL
COc1c2c(cc3c1OCO3)[C@]13C=C[C@H](OC)C[C@@H]1[N@](C2)C[C@H]3OC(=O)c1ccco1 | PANC-1 | WST-1 |  | IC50 | > 10 µM
COc1cc(C(=O)c2cc3cc(N)cc(OC)c3s2)cc(OC)c1OC | human Lymphocyte | MTT | 72 h | IC50 | > 20 µM
COC1=C2C[C@@H](C)C[C@H](OC)[C@H](O)[C@@H](C)/C=C(\C)[C@H](OC(N)=O)[C@@H](OC)/C=C\C=C(/C)C(=O)NC(=C(c3ccccc3)C1=O)C2=O | ARPE-19 | MTT |  | IC50 | 8.3 µM
CCCc1cc(=O)n2nc(NCc3c(F)cc(Cl)cc3F)c(C#N)c2[nH]1 | CAL-51 | ATP luminescence | 72 h | IC50 | > 50 µM
COC1=C2C[C@@H](C)C[C@H](OC)[C@H](O)[C@@H](C)/C=C(\C)[C@H](OC(N)=O)[C@@H](OC)/C=C\C=C(/C)C(=O)NC(=C(C)C1=O)C2=O | ARPE-19 | MTT |  | IC50 | > 20 µM
C=CC(=O)Nc1cc(Nc2nccc(-c3cn(C)c4ccccc34)n2)c(OC)cc1N(C)CCN(C)C | BaF3 |  | 72 h | GI50 | 2.76 µM
COc1c2c(cc3c1OCO3)[C@]13C=C[C@H](OC)C[C@@H]1[N@](C2)C[C@H]3OC(=O)c1ccoc1 | PANC-1 | WST-1 |  | IC50 | > 10 µM
